ChEMBL document CHEMBL1134771, “Synthesis and antimalarial activity of novel medium-sized 1,2,4,5-tetraoxacycloalkanes” (J Med Chem, 2001)

Columns and labels:
FM3A = experiment: in vitro cytotoxicity against mouse mammary tumor in cell culture.; assay type: functional, cell-based
Summary of the method: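 Mouse mammary tumor FM3A cells in culture, used as a mammalian cytotoxicity control; EC50 determined.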

Mus musculus [1] = experiment: in vivo antimalarial activity against Plasmodium berghei infected mice (Mus musculus) on intraperitoneal administration; assay type: functional; settings: ip
Summary of the method: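 Mice infected with P. berghei NK 65. Compounds were prepared in olive oil at various concentrations and injected intraperitoneally into groups of five mice once daily on days 0–3, starting on the day of infection. Parasitemia was measured on day 4, and ED50/ED90 were calculated by the earlier protocol.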

Plasmodium falciparum = experiment: In vitro antimalarial activity for Plasmodium falciparum; assay type: functional, organism-based
Summary of the method: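 Chloroquine-sensitive P. falciparum FCR-3 strain cultured in vitro; EC50 determined.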

[2] = Mean of EC50 value for FM3A cells/ mean of EC50 value for Plasmodium falciparum; assay type: functional
Summary of the method: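 Selectivity is the mean EC50 against FM3A mouse mammary tumor cells divided by the mean EC50 against P. falciparum FCR-3.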

Mus musculus [3] = experiment: in vivo antimalarial activity against Plasmodium berghei infected mice (Mus musculus) on oral administration; assay type: functional
Summary of the method: (§1)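 Mice infected with P. berghei NK 65. Compounds were prepared in olive oil at various concentrations and given orally to groups of five mice once daily on days 0–3, starting on the day of infection. Parasitemia was read on day 4, and ED50/ED90 were derived by the earlier protocol.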

Mus musculus [4] = experiment: In vivo antimalarial activity against Plasmodium berghei infected mice (Mus musculus) on oral administration; assay type: functional; summary of the method: as §1

Compound | EC50 (FM3A) [nM] | ED50 (Mus musculus [1]) [mg/kg] | ED90 (Mus musculus [1]) [mg/kg] | EC50 (Plasmodium falciparum) [nM] | Selectivity [2] | ED90 (Mus musculus [3]) [mg/kg] | ED50 (Mus musculus [4]) [mg/kg]
C1CCCCCC2(CCCCC1)OOCCCCOO2 | 17000 | 48 | 65 | 100 | 170 |  | 
C1CCCCCC2(CCCCC1)OOCCCCCCCCOO2 | 29000 |  |  | 1700 | 17 |  | 
C[C@@H]1CC[C@H]2[C@@H](C)C(=O)O[C@@H]3O[C@@]4(C)CC[C@@H]1[C@]32OO4 [ARTEMISININ] |  | 5 | 32 | 10 | 1000 | 89 | 13
C1CCCCCC2(CCCCC1)OOCCCCCOO2 | 12000 |  |  | 280 | 43 |  | 
C1COOC2(OOC1)C1CC3CC(C1)CC2C3 | 58000 | 100 |  | 50 | 1160 |  | 
CCCCCCC1(CCCCCC)OOCCCOO1 | 19000 | 60 | 91 | 200 | 95 |  | 
C1CCCCCC2(CCCCC1)OOCCCOO2 | 8000 | 12 | 20 | 25 | 320 | 40 | 20
CC(C)(C)C1CCC2(CC1)OOCCCOO2 | 30000 | 15 | 30 | 3 | 10000 | 84 | 52
CCCCCC1(CCCCC)OOCCCOO1 | 34000 | 30 | 58 | 310 | 110 |  | 
C1CCCCCC2(CCCCC1)OOCCCCCCOO2 | 16000 | 160 | > 200 | 10 | 1600 |  | 
